Laboratory results published in ChEMBL document CHEMBL1641492, “Design, synthesis and biological evaluation of novel L-lysine ureido derivatives as aminopeptidase N inhibitors” (Bioorg Med Chem, 2011).

biological target: T1, Aminopeptidase N (Sus scrofa, UniProt P15145); assay: Inhibition of porcine kidney microsomal APN after 10 mins at room temperature by spectrophotometry; details: not given
T1 sequence (P15145 whole entry): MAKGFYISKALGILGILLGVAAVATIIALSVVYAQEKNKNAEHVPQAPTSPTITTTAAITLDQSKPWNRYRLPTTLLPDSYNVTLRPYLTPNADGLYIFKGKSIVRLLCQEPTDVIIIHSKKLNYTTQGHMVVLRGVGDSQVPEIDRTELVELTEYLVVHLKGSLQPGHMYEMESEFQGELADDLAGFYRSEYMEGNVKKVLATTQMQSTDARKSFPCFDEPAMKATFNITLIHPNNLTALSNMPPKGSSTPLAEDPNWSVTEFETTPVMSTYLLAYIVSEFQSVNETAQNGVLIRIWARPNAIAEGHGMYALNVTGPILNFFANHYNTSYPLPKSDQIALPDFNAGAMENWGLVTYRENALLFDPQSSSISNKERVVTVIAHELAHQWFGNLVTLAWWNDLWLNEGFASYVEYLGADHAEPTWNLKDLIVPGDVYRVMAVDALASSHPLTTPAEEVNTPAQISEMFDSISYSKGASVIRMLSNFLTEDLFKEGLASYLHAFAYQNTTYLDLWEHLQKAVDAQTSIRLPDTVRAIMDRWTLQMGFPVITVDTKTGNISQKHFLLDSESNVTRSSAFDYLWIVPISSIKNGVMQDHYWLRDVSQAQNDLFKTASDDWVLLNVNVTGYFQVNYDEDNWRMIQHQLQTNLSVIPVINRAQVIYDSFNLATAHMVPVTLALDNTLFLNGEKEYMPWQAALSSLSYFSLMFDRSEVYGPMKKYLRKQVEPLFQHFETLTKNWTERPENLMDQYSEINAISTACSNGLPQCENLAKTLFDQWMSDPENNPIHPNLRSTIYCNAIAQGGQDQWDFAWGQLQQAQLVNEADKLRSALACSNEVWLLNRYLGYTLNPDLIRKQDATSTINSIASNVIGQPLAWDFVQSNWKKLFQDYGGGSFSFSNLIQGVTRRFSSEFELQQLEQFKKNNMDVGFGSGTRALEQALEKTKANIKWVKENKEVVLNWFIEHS
Summary of the method: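 Porcine kidney microsomal aminopeptidase (lyophilized, 15–25 units/mg protein), 6 µg/mL final, preincubated with inhibitor 10 min at room temperature. Substrate L-Leu-p-nitroanilide, 50 mM PBS pH 7.2, 37 °C. Inhibitor solutions in assay buffer adjusted to pH 7.5. IC50 as mean ± SD of three independent assays.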

SMILES | IC50 [µM]
CC[C@@H](C)[C@H](NC(=O)N[C@@H](CCCCNC(=O)OCc1ccccc1)C(=O)NO)C(=O)NO | > 50
O=C(N[C@@H](CCCCNC(=O)OCc1ccccc1)C(=O)NO)N[C@@H](Cc1ccccc1)C(=O)NO | 14.5
CSCC[C@H](NC(=O)N[C@@H](CCCCNC(=O)OCc1ccccc1)C(=O)NO)C(=O)NO | 14.4
COC(=O)[C@H](CCCCNC(=O)OCc1ccccc1)NC(=O)N[C@H](C(=O)OC)C(C)C | > 50
COC(=O)[C@H](CCCCNC(=O)OCc1ccccc1)NC(=O)N[C@@H](CC(C)C)C(=O)OC | > 50
CC[C@@H](C)[C@H](NC(=O)N[C@@H](CCCCNC(=O)OCc1ccccc1)C(=O)OC)C(=O)OC | > 50
COC(=O)[C@H](CCCCNC(=O)OCc1ccccc1)NC(=O)N[C@@H](Cc1ccccc1)C(=O)OC | > 50
COC(=O)[C@H](CCCCNC(=O)OCc1ccccc1)NC(=O)N[C@@H](CCSC)C(=O)OC | > 50
O=C(O)CNC(=O)N[C@@H](CCCCNC(=O)OCc1ccccc1)C(=O)O | > 50
C[C@H](NC(=O)N[C@@H](CCCCNC(=O)OCc1ccccc1)C(=O)O)C(=O)O | > 50
CC(C)[C@H](NC(=O)N[C@@H](CCCCNC(=O)OCc1ccccc1)C(=O)O)C(=O)O | > 50
CC(C)C[C@H](NC(=O)N[C@@H](CCCCNC(=O)OCc1ccccc1)C(=O)O)C(=O)O | > 50
CC[C@@H](C)[C@H](NC(=O)N[C@@H](CCCCNC(=O)OCc1ccccc1)C(=O)O)C(=O)O | > 50
O=C(N[C@@H](CCCCNC(=O)OCc1ccccc1)C(=O)O)N[C@@H](Cc1ccccc1)C(=O)O | > 50
CSCC[C@H](NC(=O)N[C@@H](CCCCNC(=O)OCc1ccccc1)C(=O)O)C(=O)O | > 50
O=C(CNC(=O)N[C@@H](CCCCNC(=O)OCc1ccccc1)C(=O)NO)NO | 20.4
C[C@H](NC(=O)N[C@@H](CCCCNC(=O)OCc1ccccc1)C(=O)NO)C(=O)NO | 19.9
CC(C)C[C@H](NC(=O)N[C@@H](CCCCNC(=O)OCc1ccccc1)C(=O)NO)C(=O)NO | 4.51
COC(=O)[C@H](CCCCNC(=O)OCc1ccccc1)NC(=O)NCc1ccccc1 | > 50
COC(=O)[C@H](CCCCNC(=O)OCc1ccccc1)NC(=O)NCCc1ccccc1 | > 50
COC(=O)[C@H](CCCCNC(=O)OCc1ccccc1)NC(=O)NC(C)(C)C | > 50
O=C(NCc1ccccc1)N[C@@H](CCCCNC(=O)OCc1ccccc1)C(=O)NO | 16.4
O=C(NCCc1ccccc1)N[C@@H](CCCCNC(=O)OCc1ccccc1)C(=O)NO | > 50
CC(C)(C)NC(=O)N[C@@H](CCCCNC(=O)OCc1ccccc1)C(=O)NO | > 50
COC(=O)CNC(=O)N[C@@H](CCCCNC(=O)OCc1ccccc1)C(=O)OC | > 50
COC(=O)[C@H](C)NC(=O)N[C@@H](CCCCNC(=O)OCc1ccccc1)C(=O)OC | > 50

system: not listed separately; assay: Antiproliferative activity against human ES2 cells after 48 hrs by MTT assay; assay type: functional, cell-based; details: ES-2, 48 h
Summary of the method: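 ES-2 human cells seeded at 5000 per well, adhered 10 h, then exposed to 2500, 500, 100, 20 and 4 µg/mL compound for 48 h. MTT 0.5% solution added, 4 h further incubation, formazan dissolved in DMSO, absorbance at 570 nm. Three independent experiments, mean with SE.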

SMILES | IC50 [µM]
O=C(N[C@@H](CCCCNC(=O)OCc1ccccc1)C(=O)NO)N[C@@H](Cc1ccccc1)C(=O)NO | 395
CSCC[C@H](NC(=O)N[C@@H](CCCCNC(=O)OCc1ccccc1)C(=O)NO)C(=O)NO | 356
C[C@H](NC(=O)N[C@@H](CCCCNC(=O)OCc1ccccc1)C(=O)NO)C(=O)NO | 415
CC(C)C[C@H](NC(=O)N[C@@H](CCCCNC(=O)OCc1ccccc1)C(=O)NO)C(=O)NO | 291
CC(C)C[C@H](NC(=O)[C@@H](O)[C@H](N)Cc1ccccc1)C(=O)O [UBENIMEX] | 332
